# Assay results published in ChEMBL document CHEMBL1156597, “Structure-activity relationship of kahalalide F synthetic analogues” (J Med Chem, 2008).
# How the values were obtained:
# [1] = tested on: DU-145; assay: Cytotoxicity against human DU145 cells after 48 hrs by SRB assay; format: functional, cell-based; settings: Homo sapiens, DU-145, 48 h; for GI50: read-out: GI50; for CC50: read-out: LC50 (the source's name)
# In short: (§1)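 Cells grown in RPMI 1640 with 10% FBS and penicillin/streptomycin at 37 °C and 5% CO₂, trypsinized, then seeded at 5 × 10³/well. After 18 h drug-free attachment, samples in DMSO/EtOH/PBS (0.5:0.5:99) were added for 48 h continuous exposure. Cells were fixed with cold TCA (1 h, 4 °C) and stained with SRB (10 min). Tris-solubilized stain read at 490 nm. Triplicate wells, mean ± SD; GI₅₀ derived.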
# [2] = tested on: LNCaP; assay: Cytotoxicity against human LNcaP cells after 48 hrs by SRB assay; format: functional; settings: for CC50: read-out: LC50 (the source's name); in short: as §1
# [3] = Cytotoxicity against human IGROV cells after 48 hrs by SRB assay; format: functional; settings: for CC50: read-out: LC50 (the source's name); in short: as §1
# [4] = Cytotoxicity against human IGROV-ET cells after 48 hrs by SRB assay; format: functional; settings: for CC50: read-out: LC50 (the source's name); in short: as §1
# [5] = tested on: SK-BR-3; assay: Cytotoxicity against human SKBR3 cells after 48 hrs by SRB assay; format: functional; settings: SK-BR-3, 48 h; for GI50: read-out: GI50; for CC50: read-out: LC50 (the source's name); in short: as §1
# [6] = tested on: SK-MEL-28; assay: Cytotoxicity against human SK-MEL-28 cells after 48 hrs by SRB assay; format: functional, cell-based; settings: Homo sapiens, SK-MEL-28, 48 h; for GI50: read-out: GI50; for CC50: read-out: LC50 (the source's name); in short: as §1
# [7] = tested on: A549; assay: Cytotoxicity against human A549 cells after 48 hrs by SRB assay; format: functional, cell-based; settings: Homo sapiens, A549, 48 h; for GI50: read-out: GI50; in short: as §1
# [8] = tested on: K562; assay: Cytotoxicity against human K562 cells after 48 hrs by SRB assay; format: functional; settings: K562, 48 h; for CC50: read-out: LC50 (the source's name); in short: as §1
# [9] = tested on: PANC-1; assay: Cytotoxicity against human PANC1 cells after 48 hrs by SRB assay; format: functional; settings: PANC-1, 48 h; for CC50: read-out: LC50 (the source's name); in short: as §1
# [10] = tested on: HT-29; assay: Cytotoxicity against human HT29 cells after 48 hrs by SRB assay; format: functional, cell-based; settings: Homo sapiens, HT-29, 48 h; for CC50: read-out: LC50 (the source's name); in short: as §1
# [11] = tested on: LoVo; assay: Cytotoxicity against human LoVo cells after 48 hrs by SRB assay; format: functional; settings: for CC50: read-out: LC50 (the source's name)
# [12] = tested on: LoVo; assay: Cytotoxicity against human doxorubicin resistant LoVo cells after 48 hrs by SRB assay; format: functional; settings: for CC50: read-out: LC50 (the source's name); in short: as §1
# [13] = tested on: HeLa; assay: Cytotoxicity against human HeLa cells after 48 hrs by SRB assay; format: functional; settings: for CC50: read-out: LC50 (the source's name); in short: as §1
# [14] = Cytotoxicity against human HeLa-APL cells after 48 hrs by SRB assay; format: functional; in short: as §1
structure (smiles),measurement,setting,value
C/C=C1\NC(=O)[C@H](Cc2ccccc2)NC(=O)[C@@H](C(C)C)NC(=O)[C@@H]([C@H](C)CC)NC(=O)[C@H](NC(=O)[C@H](NC(=O)[C@H](CCCCN)NC(=O)[C@H]2CCCN2C(=O)[C@H](NC(=O)[C@@H](NC(=O)[C@@H](NC(=O)[C@H](NC(=O)CCCC(C)C)C(C)C)[C@@H](C)O)C(C)C)C(C)C)[C@H](C)CC)[C@H](C)OC(=O)[C@H](C(C)C)NC1=O,TGI,[1],2440 nM
same,GI50,[1],1290 nM
same,CC50,[1],3170 nM
same,GI50,[2],1330 nM
same,TGI,[2],1150 nM
same,CC50,[2],985 nM
same,GI50,[3],568 nM
same,GI50,[3]; read-out: GI50,562 nM
same,CC50,[3],5720 nM
same,GI50,[4],619 nM
same,GI50,[4]; read-out: GI50,645 nM
same,CC50,[4],587 nM
same,TGI,[5],366 nM
same,GI50,[5],385 nM
same,CC50,[5],351 nM
same,TGI,[6],1270 nM
same,GI50,[6],1470 nM
same,CC50,[6],1370 nM
same,LC50,[7],1340 nM
same,TGI,[7],1390 nM
same,GI50,[7],1440 nM
same,GI50,[8],9350 nM
same,TGI,[8],14700 nM
same,CC50,[8],4770 nM
same,GI50,[9],5110 nM
same,TGI,[9],4550 nM
same,CC50,[9],2210 nM
same,GI50,[10],521 nM
same,TGI,[10],422 nM
same,CC50,[10],340 nM
same,GI50,[11],426 nM
same,TGI,[11],379 nM
same,CC50,[11],337 nM
same,GI50,[12],301 nM
same,TGI,[12],280 nM
same,CC50,[12],36.6 nM
same,GI50,[13],910 nM
same,TGI,[13],776 nM
same,CC50,[13],883 nM
same,GI50,[14],512 nM
same,LC50 (concentration giving 50% net cell kill),[14],757 nM
same,TGI,[14],664 nM
C/C=C1\NC(=O)[C@H](Cc2ccccc2)NC(=O)[C@@H](C(C)C)NC(=O)[C@@H]([C@H](C)CC)NC(=O)[C@H](NC(=O)[C@H](NC(=O)[C@H](CCCN)NC(=O)[C@H]2CCCN2C(=O)[C@H](NC(=O)[C@@H](NC(=O)[C@@H](NC(=O)[C@H](NC(=O)CCCC(C)C)C(C)C)[C@@H](C)O)C(C)C)C(C)C)[C@H](C)CC)COC(=O)[C@H](C(C)C)NC1=O,TGI,[1],5210 nM
same,GI50,[1],5040 nM
same,CC50,[1],5370 nM
same,GI50,[2],3370 nM
same,TGI,[2],3360 nM
same,CC50,[2],2140 nM
same,TGI,[3],25100 nM
same,GI50,[3]; read-out: GI50,16700 nM
same,CC50,[3],33800 nM
same,GI50,[4],753 nM
same,GI50,[4]; read-out: GI50,620 nM
same,CC50,[4],663 nM
same,CC50,[5],610 nM
same,TGI,[6],1500 nM
same,GI50,[6],1900 nM
same,CC50,[6],1180 nM
same,LC50,[7],1270 nM
same,TGI,[7],1350 nM
same,GI50,[7],1440 nM
same,CC50,[8],4460 nM
same,CC50,[9],8970 nM
same,GI50,[10],983 nM
same,TGI,[10],1540 nM
same,CC50,[10],1970 nM
same,GI50,[11],457 nM
same,TGI,[11],513 nM
same,CC50,[11],620 nM
same,GI50,[12],353 nM
same,TGI,[12],367 nM
same,CC50,[12],384 nM
same,CC50,[13],1470 nM
same,GI50,[14],1930 nM
same,LC50 (concentration giving 50% net cell kill),[14],1320 nM
same,TGI,[14],1650 nM
CC[C@@H](C)[C@@H](NC(=O)[C@H](CCCN)NC(=O)[C@H]1CCCN1C(=O)[C@H](NC(=O)[C@@H](NC(=O)[C@@H](NC(=O)[C@H](NC(=O)CCCC(C)C)C(C)C)[C@@H](C)O)C(C)C)C(C)C)C(=O)N[C@H]1C(=O)N[C@H]([C@H](C)CC)C(=O)N[C@H](C(C)C)C(=O)N[C@@H](Cc2ccccc2)C(=O)NC(C)(C)C(=O)N[C@@H](C(C)C)C(=O)O[C@H]1C,TGI,[1],1390 nM
same,GI50,[1],1640 nM
same,CC50,[1],1170 nM
same,CC50,[2],1390 nM
same,GI50,[3],790 nM
same,GI50,[3]; read-out: GI50,1790 nM
same,CC50,[3],368 nM
same,GI50,[4],668 nM
same,GI50,[4]; read-out: GI50,1080 nM
same,CC50,[4],423 nM
same,TGI,[5],1980 nM
same,GI50,[5],2130 nM
same,CC50,[5],777 nM
same,TGI,[6],3080 nM
same,GI50,[6],2180 nM
same,CC50,[6],1740 nM
same,LC50,[7],1430 nM
same,CC50,[8],1930 nM
same,CC50,[9],1770 nM
same,GI50,[10],2350 nM
same,TGI,[10],2120 nM
same,CC50,[10],743 nM
same,GI50,[11],2320 nM
same,TGI,[11],2310 nM
same,CC50,[11],2070 nM
same,GI50,[12],1590 nM
same,TGI,[12],1500 nM
same,CC50,[12],456 nM
same,CC50,[13],1090 nM
same,GI50,[14],2790 nM
same,LC50 (concentration giving 50% net cell kill),[14],1430 nM
same,TGI,[14],2800 nM
C/C=C1\NC(=O)[C@H](Cc2ccccc2)NC(=O)[C@@H](C(C)C)NC(=O)[C@@H]([C@H](C)CC)NC(=O)[C@H](NC(=O)[C@H](NC(=O)[C@H](CCCNC(=O)C(F)(F)F)NC(=O)[C@H]2CCCN2C(=O)[C@H](NC(=O)[C@@H](NC(=O)[C@@H](NC(=O)[C@H](NC(=O)CC[C@@H](C)CC)C(C)C)[C@@H](C)O)C(C)C)C(C)C)[C@H](C)CC)[C@H](C)OC(=O)[C@H](C(C)C)NC1=O,TGI,[1],1100 nM
same,GI50,[1],1330 nM
same,CC50,[1],898 nM
same,GI50,[2],1460 nM
same,TGI,[2],1990 nM
same,CC50,[2],1410 nM
same,GI50,[3],276 nM
same,GI50,[3]; read-out: GI50,305 nM
same,CC50,[3],87.5 nM
same,GI50,[4],508 nM
same,GI50,[4]; read-out: GI50,489 nM
same,CC50,[4],528 nM
same,TGI,[5],190 nM
same,GI50,[5],112 nM
same,CC50,[5],320 nM
same,TGI,[6],1540 nM
same,GI50,[6],1910 nM
same,CC50,[6],1220 nM
same,LC50,[7],1200 nM
same,TGI,[7],1170 nM
same,GI50,[7],1140 nM
same,CC50,[8],1810 nM
same,CC50,[9],1660 nM
same,GI50,[10],266 nM
same,TGI,[10],301 nM
same,CC50,[10],342 nM
same,GI50,[11],311 nM
same,TGI,[11],296 nM
same,CC50,[11],282 nM
same,GI50,[12],276 nM
same,TGI,[12],282 nM
same,CC50,[12],287 nM
same,GI50,[13],502 nM
same,TGI,[13],463 nM
same,CC50,[13],525 nM
same,GI50,[14],1210 nM
same,LC50 (concentration giving 50% net cell kill),[14],789 nM
same,TGI,[14],963 nM
